Reference: PMC4836853 (Arteriosclerosis, thrombosis, and vascular biology, 2016)
Entries after “also recorded” stand apart in the source; their conditions may differ. Where two headings read alike, the source gives them in different places. Values belong to the compound of their own block, whether it stands above or below them. Peptide text beside a SMILES is read from it. * marks the point of attachment. Palmitoyl = CCCCCCCCCCCCCCCC(=O)*

Assays:
[1] = biological target: T1, PAR1 (Homo sapiens, UniProt P25116); conditions: cited from earlier work
T1 sequence (P25116 22-425): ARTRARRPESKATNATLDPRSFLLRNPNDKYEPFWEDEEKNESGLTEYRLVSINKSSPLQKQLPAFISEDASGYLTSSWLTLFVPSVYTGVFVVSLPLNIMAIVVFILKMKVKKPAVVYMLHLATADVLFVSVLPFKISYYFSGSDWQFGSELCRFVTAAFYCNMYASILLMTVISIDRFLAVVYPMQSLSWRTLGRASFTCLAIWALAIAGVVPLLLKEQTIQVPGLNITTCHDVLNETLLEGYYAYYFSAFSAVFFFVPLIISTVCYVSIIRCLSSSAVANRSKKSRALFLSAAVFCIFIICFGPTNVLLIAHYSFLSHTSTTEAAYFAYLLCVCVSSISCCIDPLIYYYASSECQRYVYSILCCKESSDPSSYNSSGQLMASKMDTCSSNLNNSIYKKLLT

[2] = biological target: T1, PAR1; conditions: cited from earlier work; remark: listed apart in the source
[3] = biological target: T1, PAR1; assay: Ex vivo platelet aggregation to PAR1 agonist SFLLRN; format: in vivo; conditions: for inhibition at 2 mg/kg: read-out: inhibition of final aggregation to 8 μmol/L SFLLRN, 2 mg/kg
[4] = Pharmacokinetics of PZ-128 in plasma and urine after 1 to 2 hours iv infusion; format: in vivo, human
[5] = Safety, tolerability and hemostasis parameters in phase 1 subjects; format: in vivo, human
Method in brief: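 Single ascending IV doses went to subjects with CAD or multiple CAD risk factors. Cohorts of 0.01–2 mg/kg received 1-h infusions; a final 0.5 mg/kg cohort received a 2-h infusion after antiallergic premedication. Assessments were at baseline, 0.5, 1, 2, 6 and 24 h, and 7–10 days. APTT, INR, ACT and bleeding time were regressed on dose using repeated-measures mixed-effects models with Bonferroni post hoc correction.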

SMILES: CCOC(=O)N[C@@H]1CC[C@@H]2[C@@H](C1)C[C@H]1C(=O)O[C@H](C)[C@H]1[C@H]2/C=C/c1ccc(-c2cccc(F)c2)cn1 [Vorapaxar, vorapaxar]
- inhibition of SFLLRN-induced aggregation at 2 hours ([1]; 40-mg loading dose (≈0.4 mg/kg)): ≥ 80%
- inhibition of SFLLRN-induced aggregation at 30 minutes ([1]; 40-mg oral loading dose): no appreciable inhibition

SMILES: CCOc1cc2c(c(F)c1OCC)C(=N)N(CC(=O)c1cc(N3CCOCC3)c(OC)c(C(C)(C)C)c1)C2 [atopaxar]
- time to maximal platelet inhibition after the loading dose ([2]; LANCELOT-ACS subjects): 6 h
- QTc interval ([2]; higher dose levels): prolongation of the QTc interval was observed in some individuals

- inhibition at 2 mg/kg ([3]; 1 to 2-hour time points): 96 to 98%
- inhibition at 2 mg/kg ([3]; 6 to 192-hour time points): 15 to 21%
- inhibition at 0.3 mg/kg ([3]; read-out: mean inhibition of platelet aggregation (final), 8 μmol/L SFLLRN, 0.3 mg/kg, 30 minutes to 6 hours): 20 to 40%
- inhibition at 0.5 mg/kg ([3]; read-out: mean inhibition of platelet aggregation (final), 8 μmol/L SFLLRN, 0.5 mg/kg, 30 minutes to 6 hours): 40 to 60%
- Cmax ([4]; human, plasma, intravenous): 4700 to 21500 nM
- Vd ([4]; human, plasma, intravenous): 0.11 to 0.17 L/kg
- Cmax ([4]; human, plasma, intravenous, 0.5 mg/kg): 1800 to 2700 nM
- half-life ([4]; human, plasma, iv): 1.3 to 1.8 h
- level at time molar ([4]; human, plasma, iv): 1000 to 3000 nM
- level at time molar at 6 h ([4]; human, plasma, iv, 0.5 mg/kg): < 500 nM
- peak plasma drug levels, 2-mg/kg versus 1-mg/kg cohort ([4]; in vivo): 2 fold
SMILES: CCCCCCCCCCCCCCCC(=O)N[C@@H](CCCCN)C(=O)N[C@@H](CCCCN)C(=O)N[C@@H](CO)C(=O)N[C@@H](CCCNC(=N)N)C(=O)N[C@@H](C)C(=O)N[C@@H](CC(C)C)C(=O)N[C@@H](Cc1ccccc1)C(N)=O [PZ-128] (Palmitoyl-KKSRALF-NH2)
- drug in plasma at 24 to 192 hours ([4]; all subjects): undetectable; also recorded: no detectable drug
- PZ-128 in urine ([4]; any time point, all subjects): nondetectable; also recorded: little or no PZ-128 detected; also recorded: not renally cleared
- tolerability / allergic response ([5]; 0.5 mg/kg, 2-hour infusion, antiallergic premedication): none of these subjects had an allergic response; also recorded: appeared to be well tolerated
- tolerability ([5]; 0.01-, 0.03-, 0.1-, and 0.3-mg/kg, 1-hour intravenous infusion): well tolerated
- transient tingling or numb sensation in the skin ([5]; 0.5–2 mg/kg): commonly reported
- subjects with no hemodynamic effects ([5]; 2-mg/kg dose over the 1-hour infusion): 50%
- effects on coagulation, hemostasis parameters, or bleeding ([5]; any dose): No significant effects
- heart rate, ECG parameters (RR, PR, QRS, QT, QTc, QTd) or pulmonary function ([5]; any dose): no significant changes
- most important adverse event ([5]; highest doses (1–2 mg/kg), 1-hour infusion): acute allergic reactions
- clinical chemistry, hematology, urinalysis ([5]; human, in vivo): not significantly affected
